Measured values published in article PMC11105966 (Journal of medicinal chemistry, 2024).
Values after ≈ are worked out from the molar mass of the structure shown. Values joined by “and” are separate entries in the source; they are usually repeats but may differ in a detail not shown here. Identical values can stand only once. Like-named read-outs stand apart in the source and are kept apart here.

Key:
[1] = tested on: MCF7 cells; experiment: MTT cytotoxicity assay, MCF7 cells; type: cell-based, human
Procedure, shortened: (§1)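 Cells seeded at 4000–7000 per well in 10% FBS medium. Lines were grown at 37°C, 5% CO2: MCF-7, LM3–3, BT-20 and BT-474 in DMEM/10% FBS; MDA-MB-468 in RPMI 1640/5% FBS; SUM159PT in Ham's F-12/5% FBS with insulin and hydrocortisone. At 70–80% confluence, test compound was added at 0.2–1000 nM for 72 h, then MTT. Viability relative to untreated cells; IC50 from Hill-slope fit.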

[2] = molecular target: DNA-bound ER/SRC-3/P300 complex (Homo sapiens, UniProt Q9Y6Q9); experiment: Biotinylated ERE pull-down assay; type: biochemical
DNA-bound ER/SRC-3/P300 complex, sequence (Q9Y6Q9 whole entry, one chain of several): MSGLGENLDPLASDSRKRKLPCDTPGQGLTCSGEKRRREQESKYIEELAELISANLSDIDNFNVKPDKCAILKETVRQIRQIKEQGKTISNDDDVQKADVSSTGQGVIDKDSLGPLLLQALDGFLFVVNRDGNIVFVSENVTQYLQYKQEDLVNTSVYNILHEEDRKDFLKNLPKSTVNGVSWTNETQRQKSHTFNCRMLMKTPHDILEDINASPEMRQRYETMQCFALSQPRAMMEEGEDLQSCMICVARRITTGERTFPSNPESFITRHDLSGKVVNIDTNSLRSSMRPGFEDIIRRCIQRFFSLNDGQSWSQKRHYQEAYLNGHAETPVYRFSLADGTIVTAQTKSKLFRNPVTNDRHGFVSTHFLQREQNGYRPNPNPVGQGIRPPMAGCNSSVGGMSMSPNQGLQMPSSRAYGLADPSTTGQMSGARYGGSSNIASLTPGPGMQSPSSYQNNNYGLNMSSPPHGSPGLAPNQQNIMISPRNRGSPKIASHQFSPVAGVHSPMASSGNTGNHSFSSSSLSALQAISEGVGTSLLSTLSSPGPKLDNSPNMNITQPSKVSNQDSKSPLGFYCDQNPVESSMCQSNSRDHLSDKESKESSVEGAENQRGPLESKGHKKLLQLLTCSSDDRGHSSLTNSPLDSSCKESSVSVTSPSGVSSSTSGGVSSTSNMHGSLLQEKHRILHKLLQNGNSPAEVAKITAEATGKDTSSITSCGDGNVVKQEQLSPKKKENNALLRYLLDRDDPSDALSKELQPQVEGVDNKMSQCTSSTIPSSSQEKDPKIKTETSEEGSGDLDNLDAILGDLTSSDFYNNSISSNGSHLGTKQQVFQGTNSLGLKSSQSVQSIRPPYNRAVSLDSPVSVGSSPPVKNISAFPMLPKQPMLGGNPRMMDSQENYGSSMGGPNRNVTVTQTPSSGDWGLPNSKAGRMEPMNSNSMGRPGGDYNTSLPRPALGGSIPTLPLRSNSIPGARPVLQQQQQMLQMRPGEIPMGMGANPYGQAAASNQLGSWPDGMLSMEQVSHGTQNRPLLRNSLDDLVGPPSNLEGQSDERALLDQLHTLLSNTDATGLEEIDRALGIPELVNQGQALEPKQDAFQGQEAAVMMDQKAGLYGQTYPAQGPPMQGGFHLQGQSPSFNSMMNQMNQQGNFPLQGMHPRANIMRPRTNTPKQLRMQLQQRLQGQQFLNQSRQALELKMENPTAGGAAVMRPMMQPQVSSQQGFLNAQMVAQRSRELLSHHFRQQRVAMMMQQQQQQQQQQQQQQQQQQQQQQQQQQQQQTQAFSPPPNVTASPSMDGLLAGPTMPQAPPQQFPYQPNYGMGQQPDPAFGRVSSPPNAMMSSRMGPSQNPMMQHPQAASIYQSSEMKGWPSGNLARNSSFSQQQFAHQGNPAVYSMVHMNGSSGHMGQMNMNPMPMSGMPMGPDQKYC
Procedure, shortened: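 Baculovirus-expressed, affinity-purified His-SRC-3-flag was incubated with test compound or vehicle for 30 min on ice, 0.1 μg protein. Then 0.1 μg recombinant ERα and His-p300 and an ERE-containing DNA oligo were added with 1 μM 17-β estradiol for 1 h on ice. The ER complex was pulled down and bound SRC-3 and p300 quantified by western blot.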

[3] = molecular target: hERG (Homo sapiens, UniProt Q12809); type: cell-based
hERG, sequence (Q12809 whole entry): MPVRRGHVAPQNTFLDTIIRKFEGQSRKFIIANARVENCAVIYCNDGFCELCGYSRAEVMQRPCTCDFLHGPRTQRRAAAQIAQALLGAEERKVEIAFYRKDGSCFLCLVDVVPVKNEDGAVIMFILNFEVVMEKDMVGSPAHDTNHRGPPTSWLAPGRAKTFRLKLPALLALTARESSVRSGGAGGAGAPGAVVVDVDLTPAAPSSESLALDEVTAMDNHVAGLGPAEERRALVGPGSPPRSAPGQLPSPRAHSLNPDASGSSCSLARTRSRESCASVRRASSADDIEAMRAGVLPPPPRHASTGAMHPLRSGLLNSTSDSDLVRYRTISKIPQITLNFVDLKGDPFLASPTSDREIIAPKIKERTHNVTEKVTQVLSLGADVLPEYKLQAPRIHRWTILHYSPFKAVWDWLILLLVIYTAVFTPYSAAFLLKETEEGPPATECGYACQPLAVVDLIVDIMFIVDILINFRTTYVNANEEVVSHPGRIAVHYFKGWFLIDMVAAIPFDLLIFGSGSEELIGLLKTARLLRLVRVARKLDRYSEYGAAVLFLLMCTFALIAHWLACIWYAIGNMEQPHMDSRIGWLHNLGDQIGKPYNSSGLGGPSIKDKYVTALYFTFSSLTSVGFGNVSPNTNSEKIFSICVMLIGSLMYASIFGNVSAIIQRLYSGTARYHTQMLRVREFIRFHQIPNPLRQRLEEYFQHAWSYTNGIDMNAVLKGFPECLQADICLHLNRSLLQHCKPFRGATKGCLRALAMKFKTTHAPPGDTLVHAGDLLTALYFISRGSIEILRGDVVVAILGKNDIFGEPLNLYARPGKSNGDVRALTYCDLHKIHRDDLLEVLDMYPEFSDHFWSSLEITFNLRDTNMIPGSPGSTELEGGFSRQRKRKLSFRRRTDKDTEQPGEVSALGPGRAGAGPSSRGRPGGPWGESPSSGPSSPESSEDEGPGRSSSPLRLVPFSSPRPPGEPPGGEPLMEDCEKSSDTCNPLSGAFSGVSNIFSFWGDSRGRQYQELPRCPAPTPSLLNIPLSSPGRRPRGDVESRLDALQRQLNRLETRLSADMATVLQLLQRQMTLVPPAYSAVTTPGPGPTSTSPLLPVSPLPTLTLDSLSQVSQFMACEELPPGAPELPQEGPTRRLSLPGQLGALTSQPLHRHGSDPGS

[4] = Water solubility; type: physicochemical
[5] = tested on: MDA-MB-468 cells; experiment: Wash-out experiment in MDA-MB-468 cell line; type: cell-based, human; details: drug washed out with PBS, total incubation 72 h, MTT
Procedure, shortened: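 MDA-MB-468 cells were grown in RPMI 1640 with 5% FBS. They were exposed to test compound for varying durations, washed with PBS, and kept in culture to a total of 72 h. Viability was read by MTT, and EC50 and EC90 were derived for each exposure time.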

[6] = tested on: Panc-1-Luc cells; experiment: Orthotopic Panc-1 PDAC mouse model; type: in vivo, SCID mice; details: 10 mg/kg i.p. once per day, 8 weeks, orthotopic PDAC mice
Procedure, shortened: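 0.5×10^6 Panc-1-Luc cells were implanted orthotopically in the pancreas of male SCID mice aged 8 weeks. Mice were randomized by luciferase imaging (n=5 per group). From day 8, test compound 10 mg/kg i.p. or vehicle was given daily. Luciferase imaging and body weight were recorded weekly; tumors harvested at day 63.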

[7] = Full pharmacokinetic profile, IV and oral, CD-1 mice; type: in vivo; details: male, CD-1, mouse, plasma; for Cmax: po, 10 mg/kg
Procedure, shortened: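 Male mice, 6 weeks, n=3 per route. Test compound in 20% DMSO, 16% PEG, 4% dextrose in PBS: IV 1 mg/kg (0.5 mg/mL) or oral gavage 10 mg/kg (1 mg/mL). 10 μL blood taken from 2 or 15 min to 48 h. Plasma measured by LC-MS/MS against 0.5–1000 ng/mL calibration standards with four QC levels. Non-compartmental extravascular PK fit.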

[8] = Stability in human plasma; type: in vitro ADME; details: Fig S2
[9] = tested on: PANC-1-shSRC-3.1 cells; experiment: MTT viability, SRC-3 knock-down cells shSRC-3.1; type: cell-based, human; details: PANC-1 shSRC-3.1 and shSRC-3.2 vs control/parental cells
Procedure, shortened: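 SRC-3 was stably knocked down in PANC-1 cells with lentiviral shRNAs (shSRC-3.1, shSRC-3.2; shCtrl control), and SRC-3 levels were checked by western blot. Cells were treated with varying doses of test compound for 72 h and viability read by MTT. The IC50 of knock-down cells was compared with that of control cells to give the fold change.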

[10] = tested on: prostate cancer PDX organoids; experiment: Inhibition assay in prostate cancer PDX organoids; type: cell-based, human; details: 2 weeks treatment
Procedure, shortened: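 Tumors grown in SCID mice were digested with collagenase I and III to single cells. 20000 cells were embedded in collagen gel, set 20 min at 37°C, then cultured overnight at 37°C, 5% CO2. Test compound or vehicle given for 14 days, at least 5 wells per dose. Organoids imaged and counted on day 14; Student t test.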

[11] = tested on: 78 targets, including GPCRs, ion channel, receptors, kinase, enzymes and transporters; experiment: SafetyScreen panel against 78 targets; details: at 10 μM
Procedure, shortened: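 Commercial off-target safety panel covering GPCR (calcium flux agonist/antagonist, cAMP), ion channel (hERG blocker) and non-kinase enzyme assays. Test compound was screened at 10 μM, with RC50 values determined for interacting targets.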

[12] = Percentage of free drug; type: in vitro ADME
[13] = tested on: AR-PDX tumor cells 118b; experiment: Intra-femoral bone metastasis mouse model of prostate cancer; type: in vivo, SCID mice; details: 10 mg/kg/day i.p., four weeks; for reduction in femur volume compared to vehicle: CT imaging
Procedure, shortened: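 1 × 10^5 AR-PDX 118b cells were injected […] into male SCID mice aged 8–9 weeks. Two weeks later, n=9 per group received vehicle or 10 mg/kg/day i.p. for 4 weeks; x-ray imaging every two weeks. Femurs were collected at the end. CT 3D reconstruction was done on 5 femurs per group, plus histology; tumor/femur area ratio. Left femur as negative control.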

[14] = tested on: mouse primary hepatocytes; experiment: MTT cytotoxicity assay, mouse primary hepatocytes; type: cell-based; details: for IC50: Mus musculus, Hepatocyte; for toxicity in mouse primary hepatocytes: up to 1000 nM
Procedure, shortened: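 Primary hepatocytes were isolated by collagenase perfusion from an adult female CD-1 mouse. They were maintained in M199 medium with 10% FBS at 37°C, 5% CO2.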

[15] = mice; cited from earlier work
[16] = tested on: LNCaP cells; experiment: LNCaP xenograft mouse model; type: in vivo, SCID mice
Procedure, shortened: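 1×10^7 LNCaP cells were implanted subcutaneously on both sides of the back of male SCID mice. Daily 10 mg/kg i.p. dosing or vehicle started 4 weeks after inoculation and ran for 4 weeks. Tumor size (length × width × width/2) measured weekly. Survival endpoint was tumor diameter of 3.0 cm. Ki67, cleaved caspase 3 and CD31 IHC on tumor sections at the end of treatment.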

[17] = tested on: seven human cancer cell lines known to overexpress SRC-3; experiment: MTT cytotoxicity, panel of seven human cancer cell lines; type: cell-based; details: read-out: IC50 values across the cancer cell lines
Procedure, shortened: as §1

[18] = Maximum tolerated dose / tolerability in mice; type: in vivo
[19] = cytotoxicity to MCF7 cells, MTT assay, 72 h, mean of triplicate

methyl 6-((E)-1-(((E)-5,6-dichloro-1-methyl-1,3-dihydro-2H-benzo[d]imidazol-2-ylidene)hydrazineylidene)ethyl)nicotinate [6f]
IC50 [1, 19]: 2.9 nM

6-((E)-1-(((E)-5,6-dichloro-1-methyl-1,3-dihydro-2H-benzo[d]imidazol-2-ylidene)hydrazineylidene)ethyl)nicotinamide [6g]
IC50 [1, 19]: 2.7 nM

1-(1-methyl-1H-benzo[d]imidazol-2-yl)-3-(pyridin-2-yl)-1H-pyrazol-5-ol [compound 12]
IC50 [1, 19]: > 1000 nM

(E)-2-(2-(1-(5-fluoropyridin-2-yl)ethylidene)hydrazineyl)-3-methyl-2,3-dihydrobenzo[d]thiazole [8b]
IC50 [1, 19]: > 1000 nM

C/C(=N\NC1Oc2ccccc2N1C)c1ccc(F)cn1 (stereo not drawn) [8a, (E)-2-(2-(1-(5-fluoropyridin-2-yl)ethylidene)hydrazineyl)-3-methyl-2,3-dihydrobenzo[d]oxazole]
effect on the ER complex ([2]; at 1.5 μM): did not affect the ER complex
IC50 ([1]; Homo sapiens, MCF7, 72 h): > 1000 nM

6-((E)-1-(((E)-5,6-difluoro-1-methyl-1,3-dihydro-2H-benzo[d]imidazol-2-ylidene)hydrazineylidene)ethyl)-N-hydroxynicotinamide [6m]
IC50 [1, 19]: > 1000 nM

C/C(=N\N=c1/[nH]c2cc(F)c(F)cc2n1C)c1ccc(F)cn1 [SI-12, (E)-5,6-difluoro-2-(((E)-1-(5-fluoropyridin-2-yl)ethylidene)hydrazineylidene)-1-methyl-2,3-dihydro-1H-benzo[d]imidazole]
hERG inhibition ([3]; at 10 μM): moderate hERG inhibition
solubility [4]: 3.8 µM (≈ 1.21 µg/mL)
treatment time sufficient to achieve maximal cytotoxicity [5]: 3 to 6 h
body weight [6]: did not cause any mice body weight change
AUC(0-t) ([7]; iv, 1 mg/kg): 2.31 µM·h
half-life ([7]; iv, 1 mg/kg): 22 h
Cmax [7]: 2740 nM
stability in human plasma [8]: excellent stability
fold reduction of potency in SRC-3 knock-down cells vs control cells [9]: approximately 5 fold
fold reduction of potency in SRC-3 knock-down cells vs control cells ([9]; listed as SI-12 (6c)): 4.7 ~5.8 fold
recruitment of SRC-3 and p300 in the ER complex ([2]; at 0.15 μM, SRC-3 protein 0.13 μM): significantly decreased
formation and growth of organoids [10]: effectively suppressed
interactions with other targets of the panel [11]: minimal
percentage of free drug [12]: 2.2%
decrease of ratio of tumor area to femur area [13]: over 50%
reduction in femur volume compared to vehicle [13]: > 55%
IC50 [14]: > 1000 nM
toxicity in mouse primary hepatocytes [14]: did not observe any toxicity

C/C(=N\Nc1nc2ccccc2n1C)c1ccccn1 [SI-2]
plasma half-life [15]: 1 h and ~ 1 h

C/C(=N\Nc1nc2cc(F)c(F)cc2n1C)c1ncccn1 [SI-10, (E)-5,6-difluoro-1-methyl-2-(((E)-1-(pyrimidin-2-yl)ethylidene)hydrazineylidene)-2,3-dihydro-1H-benzo[d]imidazole]
hERG inhibition ([3]; at 30 μM): did not show appreciable hERG inhibition
solubility [4]: 22.8 µM (≈ 6.89 µg/mL)
AUC(0-t) ([7]; iv, 1 mg/kg): 0.29 µM·h
Cmax [7]: 1140 nM
mouse survival ([16]; 10 mg/kg i.p. once per day, 3.0 cm tumor diameter endpoint): significantly prolonged
cleaved caspase 3 positive tumor cells ([16]; IHC at end of treatment, vehicle 2%): Approximately 10%
Ki67 positive cells in tumors ([16]; IHC at end of treatment, vehicle more than 50% positive): significantly lower
stability in human plasma [8]: excellent stability
IC50 [17]: 1 to 32 nM
body weight ([18]; 50 mg/kg or 100 mg/kg, once per day, 4 weeks): did not cause any loss of body weight
acute tolerability ([18]; oral administration up to 100 mg/kg (highest dose tested)): did not cause appreciable stress
percentage of free drug [12]: 6.6%
decrease of ratio of tumor area to femur area [13]: over 50%
reduction in femur volume compared to vehicle [13]: > 55%
IC50 [14]: > 1000 nM
toxicity in mouse primary hepatocytes [14]: did not observe any toxicity
